Data on 5 molecules can be found in PMC10193422 (ACS Omega, 2023).

The structures appear in SMILES notation. Converted amounts (≈) assume the structure as drawn.

In one data set the test system is Candida tropicalis 2718. The experiment in a line: MIC, CLSI broth microdilution. The class given is cell-based. Particulars: Candida tropicalis, 2718, 24 h, read-out: MIC C. tro 2718. A digest of the protocol: (§1)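 CLSI broth microdilution (M27-A3 and M60). Strains are kept frozen in YPD with 40% glycerol, passaged twice on Sabouraud dextrose agar at 30 °C, then grown overnight in YPD at 30 °C with shaking. Test compound is dissolved in DMSO, serially diluted in growth medium, inoculated, and incubated at 30 °C. Candida spp. are read at 24 h, C. glabrata at 48 h and C. neoformans at 72 h. MIC is the first well with ≥50% growth reduction versus the drug-free well.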

Data set [1] relates to Cryptococcus neoformans H99. The experiment in a line: MIC, CLSI broth microdilution. The format is cell-based. Particulars: H99, 72 h, read-out: MIC C. neo H99. A digest of the protocol: as §1
A further data set deals with Candida albicans. To be noted: cited from earlier work.
The test system of data set [2] is Aspergillus fumigatus 7544. Description: MIC, CLSI broth microdilution. Particulars: Aspergillus fumigatus, 7544, 48 h, read-out: MIC A. fum 7544. The class given is cell-based. A digest of the protocol:
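Mould MIC by CLSI broth microdilution (M27-A3 and M60). The strain comes from a frozen YPD/40% glycerol stock. Test compound is dissolved in DMSO and serially diluted in growth medium. Wells are inoculated and incubated at 35 °C for 48 h. MIC is the first well with ≥50% growth reduction versus the drug-free control.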

The next data set concerns Candida albicans SC5314. The experiment in a line: MIC, CLSI broth microdilution. The class given is cell-based. Particulars: SC5314, 24 h, read-out: MIC C. alb SC5314. A digest of the protocol: as §1
For another data set, the system named is C. auris BS12372. Description: MIC against drug-resistant C. auris clinical isolate. The class given is cell-based, Candida auris. Particulars: Candidozyma auris, BS12372, 24 h, read-out: MIC C. aur BS12372.
Data set [3] relates to sterol composition in C. albicans SC5314. Description: Sterol composition analysis by GC-MS. Particulars: compounds at 0.008 μg/mL, FLC at 8 μg/mL. The format is cell-based, Candida albicans.
The next data set has as its system C. auris 888. Description: MIC against drug-resistant C. auris clinical isolate. The format is cell-based, Candida auris. Particulars: Candidozyma auris, 888, 24 h, read-out: MIC C. aur 888.
The test system of a further data set is C. auris 789. The description is as above. The format is cell-based, Candida auris. Particulars: Candidozyma auris, 789, 24 h, read-out: MIC C. aur 789.
Another data set relates to C. auris 887. Described as above. The class given is cell-based, Candida auris. To be noted: Candidozyma auris, 887, 24 h, read-out: MIC C. aur 887.
The test system of a further data set is C. auris D12. The description is as above. Particulars: Candidozyma auris, D12, 24 h, read-out: MIC C. aur D12. The class given is cell-based, Candida auris.
The next data set deals with C. auris 791. The description is as above. The class given is cell-based, Candida auris. To be noted: Candidozyma auris, 791, 24 h, read-out: MIC C. aur 791.
The nature of the next data set: Hemolysis assay. The class given is cell-based. To be noted: rabbit, rabbit red blood cell suspension.

Regarding `C[C@@H](c1ncncc1F)[C@](O)(Cn1cncn1)c1ccc(F)cc1F` [VOC, voriconazole], the MIC with Candida tropicalis 2718 was less than 0.008 µg/mL; in data set [1], 0.0625 µg/mL (≈ 0.179 µM); in data set [2] it was 0.125 µg/mL (≈ 0.358 µM); in the data set on Candida albicans SC5314 it was less than 0.008 µg/mL. In addition, in the data set on Candida albicans, the “MIC against Candida albicans” value is 0.06 µg/mL (≈ 0.172 µM).
`OC(Cn1cncn1)(Cn1cncn1)c1ccc(F)cc1F` [FLC, fluconazole]: the MIC was more than 64 µg/mL in the data set with C. auris BS12372; less than 0.125 µg/mL in the data set with Candida tropicalis 2718; 8 µg/mL (≈ 26.1 µM) in data set [1]; more than 64 µg/mL in the data set with C. auris 888; more than 64 µg/mL in the data set on C. auris 789; more than 64 µg/mL with C. auris 887. In addition, the MIC in [2] was more than 64 µg/mL; in the data set with C. auris D12 it was more than 64 µg/mL; with C. auris 791, more than 64 µg/mL; in the data set on Candida albicans SC5314 it was 0.25 µg/mL (≈ 0.816 µM). The “ergosterol content in treated cells” value in data set [3] is given as “almost completely depleted”.
As for `CC[C@@H]([C@H](C)O)n1ncn(-c2ccc(N3CCN(c4ccc(OC[C@@H]5CO[C@@](Cn6cncn6)(c6ccc(F)cc6F)C5)cc4)CC3)cc2)c1=O` [POS, posaconazole], the MIC in the data set with Candida tropicalis 2718 is less than 0.008 µg/mL; in [1], less than 0.008 µg/mL; in data set [2], 0.125 µg/mL (≈ 0.178 µM); with Candida albicans SC5314, less than 0.008 µg/mL.
On to `O[C@@](Cn1cnnn1)(c1ccc(F)cc1F)C(F)(F)c1ccc(-c2ccc(OCC(F)(F)F)cc2)cn1` [OTC, oteseconazole], for which the MIC in the data set on C. auris BS12372 is less than 0.0625 µg/mL; with Candida tropicalis 2718, less than 0.008 µg/mL; in data set [1] it was less than 0.008 µg/mL; in the data set on C. auris 888 it was 8 µg/mL (≈ 15.2 µM); with C. auris 789, 2 µg/mL (≈ 3.79 µM); in the data set with C. auris 887 it was 4 µg/mL (≈ 7.58 µM). Besides, the MIC in [2] was more than 64 µg/mL; with C. auris D12, 0.25 µg/mL (≈ 0.474 µM); in the data set on C. auris 791, 8 µg/mL (≈ 15.2 µM); in the data set with Candida albicans SC5314 it was less than 0.008 µg/mL.
As to `C[C@@H]1[C@H](O)[C@@H](C)/C=C/C=C/C=C/C=C/C=C/C=C/C=C/[C@H](O[C@@H]2O[C@H](C)[C@@H](O)[C@H](N)[C@@H]2O)C[C@@H]2O[C@](O)(C[C@@H](O)C[C@@H](O)[C@H](O)CC[C@@H](O)C[C@@H](O)CC(=O)O[C@H]1C)C[C@H](O)[C@H]2C(=O)O` [AmB, amphotericin B], in the data set “Hemolysis assay”, the hemolysis at 1 h, 32 μg/mL worked out at 26.8% and the hemolysis at 1 h, 64 μg/mL worked out at 100%.
